A selection: hits, their analogues and other compounds. The true share with any hit is near 2.6%.
SENP8 block-1: inhibitors of human SENP8 protease; actives 1.2% (n = 330,000); Q96LD8; purified SENP8, Z-RLRGG-aminoluciferin cleavage, luminescence; inhibition, % at 10 µM; in the data active means inhibition above about 50%
Target sequence (Q96LD8 whole entry, looked up): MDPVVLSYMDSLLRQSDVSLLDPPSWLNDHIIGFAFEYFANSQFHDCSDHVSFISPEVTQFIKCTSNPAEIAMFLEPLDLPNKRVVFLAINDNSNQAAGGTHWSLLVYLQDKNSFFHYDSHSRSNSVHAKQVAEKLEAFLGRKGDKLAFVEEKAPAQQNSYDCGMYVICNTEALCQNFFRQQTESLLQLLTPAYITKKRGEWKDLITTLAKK
SENP6 block: inhibitors of human SENP6 protease. Q9GZR1. Recombinant SENP6 catalytic domain, aminoluciferin luminescence. inhibition, % at 10 µM. actives 1.8% (n = 330,000);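 active means inhibition above about 50% at the single tested dose, limit read from the data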;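 further: plate controls were DMSO wells with enzyme for no effect and DMSO wells lacking enzyme for full effect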
Platelet DG rel: platelet dense granule release activity; human platelet-rich plasma, SFLLRN dense granule ATP release, luminescence; inhibition, %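 (compounds screened at 7.5 µM in platelet-rich plasma)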; actives 0.22% (n = 300,000);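 active means mean replicate score, as percent of positive control, at or above 50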
SENP1 FRET inh: SENP1 (human) catalytic domain inhibition; recombinant SENP1 catalytic domain, CyPet-SUMO1-YPet FRET cleavage; inhibition, % at 10 µM; Q9P0U3; actives 0.21% (n = 360,000); AID 624204;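 active means inhibition at least 30% at 10 µM, raw YFP signal under a set limit, fluorescence ratio 0.5 to 1.5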;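 further: 0% = enzyme with DMSO and 100% = no enzyme wells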
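Assay system – human recombinant His6-tagged SENP1 catalytic domain enzyme · Input – SENP1 enzyme, 20 pM final · Buffer or medium – Tris pH 8 buffer plus EDTA, NaCl, BME, BSA, NP40, catalase · Schedule – 50 min reaction at room temperature · Technique – FRET read of cyan and yellow fluorescence · Control set – no-enzyme wells low, DMSO-plus-enzyme wells high control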
SENP7 inh: blocks the human protease SENP7. inhibition, % at 5 µM. AID 434973. actives 1.5% (n = 330,000). recombinant SENP7, Z-RLRGG-aminoluciferin luminescence, 40 min;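 active means inhibition above about 50% at the single test dose, limit read from the data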;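 further: plate controls were DMSO with enzyme for no effect and no enzyme buffer wells for full effect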
Target sequence (Q9BQF6 706-1050 limits assumed): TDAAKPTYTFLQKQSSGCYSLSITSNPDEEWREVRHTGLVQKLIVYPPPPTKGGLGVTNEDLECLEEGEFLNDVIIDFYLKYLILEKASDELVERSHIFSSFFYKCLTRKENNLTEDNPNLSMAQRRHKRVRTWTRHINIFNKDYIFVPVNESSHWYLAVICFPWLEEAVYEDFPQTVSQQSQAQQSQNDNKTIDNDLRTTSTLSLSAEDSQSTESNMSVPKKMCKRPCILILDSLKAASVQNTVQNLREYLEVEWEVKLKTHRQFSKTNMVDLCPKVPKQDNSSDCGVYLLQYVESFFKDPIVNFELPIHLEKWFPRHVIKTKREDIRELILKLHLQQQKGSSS
SENP8 block-2: inhibitors of human SENP8 protease. recombinant SENP8, Nedd8 substrate fluorescence. Q96LD8. actives 0.64% (n = 360,000). inhibition, % at 20 µM; in the data active means inhibition mostly above about 40%, no sharp cut-off; inactive means mostly below about 27%
SENP8 conf: confirmation of human SENP8 protease inhibitors; shares compounds with SENP8 block-2; purified SENP8, Nedd8-AMC/pro-Nedd8 cleavage fluorescence, 30 min; inhibition, % at 25 µM; actives 15% (n = 1,400); AID 624319; in the data active means inhibition mostly above about 39%, no sharp cut-off; inactive means mostly below about 34%
* = called active by the depositor; ? = inconclusive; / = no result shown.

SMILES	SENP8 block-1	SENP6 block	Platelet DG rel	SENP1 FRET inh	SENP7 inh	SENP8 block-2	SENP8 conf
CC1CC(=O)N(c2ccc(NCCc3ccc(O)cc3)c([N+](=O)[O-])c2)C1=O (stereo not given)	-2	10	7	4	-7	42*	20
COc1cc(C(=O)Nc2ccc(C(F)(F)F)cc2)ccc1OCC(=O)N1CCOCC1	-4	19	/	2	-1	2	/
Cn1ccsc1=NC(=O)c1ccc(Cl)cc1	0	-19	0	2	26	-53	/
CN(Cc1cccnc1)C(=O)c1ccc2nc(Cc3ccccc3F)oc2c1	-1	1	-7	-3	1	4	/
CCOC(=O)C1C2C=CC3(CN(Cc4cccs4)C(=O)C13)O2 (stereo not given)	2	-1	0	2	-5	45*	6
COC(=O)[C@]12CCCCC=C1N(Cc1ccccc1)C(=O)[C@H](CC(=O)N1CCOCC1)C2	/	/	/	1	/	14	/
COc1ccc(Nc2nc(=O)c3cc([N+](=O)[O-])ccc3s2)cc1	/	/	3	-1	/	55*	22
C/C(=N\Nc1nc2ccccc2[nH]1)c1ccc([N+](=O)[O-])cc1	1	-12	2	19	-10	54*	4
O=C(NCCc1ccccc1)C(=O)NCC(c1ccco1)N1CCOCC1 (stereo not given)	-11	-18	-7	2	-10	43*	5
Cc1c(Cl)cccc1NC(=S)NCCc1ccccn1	5	-21	-1	0	2	47*	16
CC(C)[C@H](NC(=O)N1c2ccccc2NC(=O)[C@@H]1C(C)C)C(=O)N[C@H](Cc1ccccc1)C(=O)O	1	0	1	4	-9	40*	0
CC(=O)Nc1ccc(OCc2cccc([N+](=O)[O-])c2)cc1	-6	-45	1	1	8	17	/
CCN(CC)CCCn1c2c(c(SCC(=O)Nc3cc(C)on3)nc1=O)CCC2	-2	1	-7	-3	2	16	/
CCOC(=O)c1ccc(NC(=O)c2ccc(OC(C)C)c(OC)c2)cc1	-2	18	6	-1	-1	5	/
Cc1cc(NS(=O)(=O)c2ccc3c(c2)OCCO3)no1	-3	-10	-4	2	1	42*	23
Cc1cc2c(c(=O)o1)C(CCC1CCCCC1)C(C#N)=C(N)O2 (stereo not given)	6	-7	-16	-76	5	-33	/
CC1=C(CCN2CCN(C(C)C)C(CCO)C2)C(C)(C)CCC1 (stereo not given)	-2	-20	-9	-1	6	12	/
CCCC1CCC(=NNC(=O)CNc2ccc(OC)cc2)CC1 (stereo not given)	0	-7	-2	3	0	59*	13
COc1ccc(/C=N/N=C2/CC(C)(C)Cc3n[nH]c(=O)cc32)cc1	0	0	-4	7	3	44*	12
COCCCN1C(=O)C(=O)/C(=C(/O)c2ccc(S(=O)(=O)N3CCCCC3)cc2)C1c1ccc(O)cc1 (stereo not given)	4	18	7	3	8	45*	12
CN1C(=O)N(C)c2cccc3cccc1c23	1	1	0	-2	7	11	/
COc1cc(/C=C(\NC(=O)c2ccccc2)C(=O)Nc2nccs2)ccc1OC(C)=O	-7	-23	-1	-9	-3	-5	/
O=C(Nc1ccc(F)c(F)c1)C1CCCCC1	-13	-12	/	-1	-9	19	/
OCCCCCNc1ncnc2ccccc12	-4	-9	-6	-14	9	-138	/
Cc1ccc(C(=O)Nc2ccc(NC(=O)c3ccc(C)o3)cc2)o1	1	18	-6	-1	-4	-10	/
SMILES	SENP8 block-1	SENP6 block	Platelet DG rel	SENP1 FRET inh	SENP7 inh	SENP8 block-2	SENP8 conf
Cc1ccccc1C(=O)Nc1ccc(-c2nnc(SC(C)C(=O)O)n2C)cc1 (stereo not given)	-4	-13	4	1	-11	41*	16
COc1ccc(NCc2nnc(SCC(=O)N3CCCc4ccccc43)n2C)cc1	-5	11	1	1	-11	60*	17
O=C(CCS(=O)(=O)Cc1ccccc1F)N1CCc2ccccc2C1	4	5	13	1	0	67*	75*
CC1=NN(c2ccccc2)C(=O)C1C(=O)c1cc([N+](=O)[O-])cc([N+](=O)[O-])c1 (stereo not given)	-6	17	11	2	-10	51*	-5
CCOC(=O)C1=C(COC(=O)CNS(=O)(=O)c2c(F)cc(F)cc2Br)NC(=O)NC1C (stereo not given)	/	/	/	3	/	2	/
O=C(/C=C/c1ccc(Cl)cc1)NC(=S)Nc1ccc(C(=O)O)cc1	8	15	-5	1	4	16	/
O=C(CCC1CCCC1)N1CCN(C(=O)c2cccnc2)CC1	-12	-4	6	2	-5	41*	10
COc1cc(N/C=C(\C(C)=O)c2ccccc2)cc(OC)c1	5	-6	/	0	-4	-18	/
C/C(=C\C(=O)c1ccccc1)Nc1ccc2c(c1)OCO2	-18	-11	-10	-4	1	67*	21
COc1ccc2c(CC(=O)Nc3ccc4nc(N5CCOCC5)sc4c3)coc2c1	/	/	/	-11	/	-48	/
COC(=O)Nc1nnc(-c2ccncc2)s1	-2	14	-3	-3	4	-261	/
O=C(NCc1ccc2c(c1)OCO2)C(c1ccco1)N(C(=O)c1csnn1)c1ccccc1 (stereo not given)	8	-5	7	1	-2	41*	1
N#CC(C#N)=c1ccc2c(c1)N1C3=C(CCCC3)CC3CCCCC31N=2 (stereo not given)	25	21	-1	62	19	43*	7
Cc1onc(-c2c(Cl)cccc2Cl)c1C(=O)c1ccccc1	-7	-41	5	2	-1	13	/
Cc1cccc(N2CCN(C(=O)NC3CCCCC3)CC2)c1C	-3	-2	0	1	-3	15	/
O=C(Nc1cccc(NC(=O)c2ccc(Cl)cc2)n1)c1ccc(Cl)cc1	-8	-10	0	0	-2	13	/
COc1c(/C=C2\SC(=Nc3ccccc3Cl)NC2=O)cccc1[N+](=O)[O-]	-44	-36	?	1	9	14	/
COc1ccc(CCN2C(=O)CC(NCCc3ccc(S(N)(=O)=O)cc3)C2=O)cc1OC (stereo not given)	-2	-2	3	1	-2	40*	21
CCC(C)C(NC(N)=O)C(=O)Nc1ccc(OCc2ccccc2)cc1 (stereo not given)	2	0	5	4	8	49*	20
COC(=O)CNC(=O)C1CC(=O)N(CCc2ccc(F)cc2)C1 (stereo not given)	-1	3	6	-1	-4	11	/
